We go through six compounds from ChEMBL document CHEMBL3407473, “5'-(N-aminoacyl)-sulfonamido-5'-deoxyadenosine: attempts for a stable alternative for aminoacyl-sulfamoyl adenosines as aaRS inhibitors” (2015).

Values after ≈ are worked out from the molar mass of the structure shown. Active and inactive are the calls of the source. The calls are words filed in the database; no cut-off is given here.

The subject of test [1] is Escherichia coli. In words: Antimicrobial activity against wild-type Escherichia coli after 18 hrs by broth dilution method. The format is functional. The method in brief: (§1)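 Strains grown overnight in LB, then subcultured the next day in fresh LB. Compounds serially diluted in LB in 96-well plates with cell suspension. Growth read as optical density. Highest concentration tested […], as printed. Broth dilution run in triplicate. MIC50 taken from the OD readings.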
For orientation: Dilution methods test growth across graded concentrations, often in twofold steps.

A further test deals with Candida albicans. In words: Antimicrobial activity against Candida albicans CO11 after 18 hrs by broth dilution method. The format is functional. As to conditions: CO11, 18 h. The method in brief:
as §1

The next test has as its system Staphylococcus aureus. The test is described as follows: Antimicrobial activity against Staphylococcus aureus ATCC 6538 after 18 hrs by broth dilution method. To be noted: ATCC 6538, 18 h. The format is functional. The method in brief:
as §1

For the next test, the system named is Micrococcus luteus. The test is described as follows: Antimicrobial activity against Sarcina lutea ATCC 9341 after 18 hrs by broth dilution method. The format is functional. To be noted: ATCC 9341, 18 h. The method, boiled down: as §1
Test [2] concerns Escherichia coli. In words: Inhibition of aminoacyl tRNA synthetase in wild-type Escherichia coli S30 cell extract asessed as inhibition of [14C]-radiolabeled aminoacid incorporation at 50 uM after 5 mins by liquid scintillation counting analysis. The method, boiled down: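 Inhibitor incubated with 3 L E. coli wt S30 extract, as printed. Aminoacylation mix: Tris.HCl 30 mM pH 8.0, DTT 1 mM, bulk E. coli tRNA 5 g/l, ATP 3 mM, KCl 30 mM, MgCl2 8 mM, 14C-labelled amino acid 40 M (200 mCi/mmol), units as printed. Samples spotted on papers, washed with cold 10% TCA then acetone, dried. Radioactivity read by scintillation counting.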

What is called MIC50 is the lowest concentration that inhibits either 50% of growth or 50% of the strains tested, depending on the study. For the compound `NCC(=O)NS(=O)(=O)C[C@H]1O[C@@H](n2cnc3c(N)ncnc32)[C@H](O)[C@@H]1O`, the MIC50 in the test on Escherichia coli [1], in the test on Candida albicans, in the test on Staphylococcus aureus and against Micrococcus luteus was greater than 100 µM each time.

With `CC(C)C[C@H](N)C(=O)NS(=O)(=O)C[C@H]1O[C@@H](n2cnc3c(N)ncnc32)[C@H](O)[C@@H]1O`, the MIC50 against Escherichia coli [1], against Candida albicans, with Staphylococcus aureus and against Micrococcus luteus was greater than 100 µM throughout.

With `Nc1ncnc2c1ncn2[C@@H]1O[C@H](CS(=O)(=O)NC(=O)[C@@H](N)CO)[C@@H](O)[C@H]1O`, the MIC50 against Escherichia coli [1], in the test with Candida albicans, against Staphylococcus aureus and in the test on Micrococcus luteus was greater than 100 µM throughout.

As to `Nc1ncnc2c1ncn2[C@@H]1O[C@H](CS(=O)(=O)NC(=O)[C@@H](N)CC(=O)O)[C@@H](O)[C@H]1O`, in the test with Escherichia coli [2], the inhibition result is “Active”. Also, the MIC50 was 50 µM (≈ 22.3 µg/mL) in the test on Escherichia coli [1], greater than 100 µM against Candida albicans, greater than 100 µM in the test with Staphylococcus aureus and greater than 100 µM against Micrococcus luteus.

As for `Nc1ncnc2c1ncn2[C@@H]1O[C@H](CS(=O)(=O)NC(=O)[C@@H](N)Cc2ccc(O)cc2)[C@@H](O)[C@H]1O`, the MIC50 against Escherichia coli [1], against Candida albicans, in the test with Staphylococcus aureus and against Micrococcus luteus was greater than 100 µM in each case.

As for `CC[C@H](C)[C@H](N)C(=O)NS(=O)(=O)C[C@H]1O[C@@H](n2cnc3c(N)ncnc32)[C@H](O)[C@@H]1O`, the MIC50 in the test on Escherichia coli [1], with Candida albicans, against Staphylococcus aureus and with Micrococcus luteus was greater than 100 µM in each case.
